Data taken from ChEMBL document CHEMBL1139422, “Design, synthesis and biological evaluation of novel compounds with conjugated structure as anti-tumor agents” (Bioorg Med Chem, 2008).
Activity calls are given as the source filed them. The rule behind the calls is not given here.

Key:
PC-3 = experiment: Antiproliferative activity against human PC3 cells after 48 hrs by MTT assay; assay type: functional, cell-based; details: PC-3, 48 h
How it was run: (§1)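 Cells seeded at 4000/well; compounds (10 mg/mL DMSO stock, diluted in medium) added 24 h after seeding, in duplicate. Incubation 48 h at 37 °C, 5% CO2. MTT (20 µL of 5 mg/mL in PBS) then added for 4 h at 37 °C, and the signal read at 570 nm.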

A549 = experiment: Antiproliferative activity against human A549 cells after 48 hrs by MTT assay; assay type: functional, cell-based; details: A549, 48 h; how it was run: as §1
HepG2 = experiment: Antiproliferative activity against human HepG2 cells after 48 hrs by MTT assay; assay type: functional, cell-based; details: HepG2, 48 h; how it was run: as §1
Histone deacetylase 4 = Histone deacetylase 4 (Homo sapiens, UniProt P56524); experiment: Inhibition of human recombinant HDAC4 using Fluor de Lys as substrate by fluorimetric assay
How it was run: (§2)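 Purified recombinant HDAC1 or HDAC4 was incubated with acetylated-lysine Fluor de Lys substrate, with or without inhibitor. Developer was then added to give the fluorophore, and fluorescence was read. IC50 values are means of at least three experiments. SI is IC50(HDAC1)/IC50(HDAC4).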

U-937 [1] = experiment: Cell cycle arrest in human U937 cells assessed as accumulation at S phase at 5 uM after 24 hrs by flow cytometry; assay type: functional, cell-based
How it was run: (§3)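 U937 cells were grown in RPMI with 10% FCS, penicillin/streptomycin, amphotericin-B, 10 mM Hepes and 2 mM glutamine, and held at 200,000 cells/mL. Cells were treated 24 h with compounds in DMSO. 2.5×10^5 cells were resuspended in hypotonic buffer (0.1% Triton X-100, 0.1% sodium citrate, 50 µg/mL PI, RNase A) for 30 min in the dark, then analysed by flow cytometry. Values are means of independent duplicates.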

Homo sapiens = species on record: Homo sapiens; experiment: Selectivity index, ratio of IC50 for human recombinant HDAC1 to IC50 for human recombinant HDAC4; how it was run: as §2
[2] = target: T1, Protein deacetylase HDAC6 (Homo sapiens) (UniProt Q9UBN7); experiment: Inhibition of HDAC6 in human U937 cells assessed as induction of alpha-tubulin acetylation after 24 hrs by Western blot analysis; assay type: cell-based; details: U-937
T1 sequence (whole entry): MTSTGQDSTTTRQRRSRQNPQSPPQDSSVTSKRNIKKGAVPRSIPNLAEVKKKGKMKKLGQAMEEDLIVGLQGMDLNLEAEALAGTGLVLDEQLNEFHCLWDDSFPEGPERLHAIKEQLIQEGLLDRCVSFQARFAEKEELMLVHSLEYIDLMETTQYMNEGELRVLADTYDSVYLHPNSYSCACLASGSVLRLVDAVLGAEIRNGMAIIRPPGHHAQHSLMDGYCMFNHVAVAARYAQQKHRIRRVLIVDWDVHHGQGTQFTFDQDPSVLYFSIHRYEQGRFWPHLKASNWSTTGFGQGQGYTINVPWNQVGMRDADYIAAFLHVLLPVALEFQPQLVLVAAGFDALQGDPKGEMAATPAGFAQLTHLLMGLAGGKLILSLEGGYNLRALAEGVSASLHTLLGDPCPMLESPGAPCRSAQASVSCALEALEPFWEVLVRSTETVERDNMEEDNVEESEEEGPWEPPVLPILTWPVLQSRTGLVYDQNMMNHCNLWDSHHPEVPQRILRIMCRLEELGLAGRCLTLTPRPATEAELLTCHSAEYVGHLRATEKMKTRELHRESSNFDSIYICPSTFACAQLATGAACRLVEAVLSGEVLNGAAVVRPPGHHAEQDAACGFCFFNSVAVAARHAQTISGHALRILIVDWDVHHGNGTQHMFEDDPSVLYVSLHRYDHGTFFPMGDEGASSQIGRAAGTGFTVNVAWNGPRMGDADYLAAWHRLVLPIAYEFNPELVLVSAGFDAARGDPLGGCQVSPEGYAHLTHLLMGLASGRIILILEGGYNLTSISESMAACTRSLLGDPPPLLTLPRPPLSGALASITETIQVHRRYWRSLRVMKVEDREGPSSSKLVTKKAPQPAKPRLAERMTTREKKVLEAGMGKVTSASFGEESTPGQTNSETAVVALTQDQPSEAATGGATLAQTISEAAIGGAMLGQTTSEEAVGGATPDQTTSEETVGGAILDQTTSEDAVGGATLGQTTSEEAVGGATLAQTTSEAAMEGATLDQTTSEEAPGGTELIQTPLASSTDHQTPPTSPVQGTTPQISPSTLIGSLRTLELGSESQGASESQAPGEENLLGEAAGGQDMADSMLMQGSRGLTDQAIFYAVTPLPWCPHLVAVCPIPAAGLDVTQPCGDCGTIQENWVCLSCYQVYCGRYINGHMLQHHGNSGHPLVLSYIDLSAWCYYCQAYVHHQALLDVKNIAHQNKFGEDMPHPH
How it was run: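 U937 cells were treated for 24 h. Total protein extract (50 µg) was run on a 10% polyacrylamide gel and blotted for acetylated α-tubulin (1:500), with total ERK as the loading control.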

U-937 [3] = experiment: Induction of p21waf1/CIP1 expression in human U937 cells after 24 hrs by Western blot analysis; assay type: functional, cell-based
How it was run: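 U937 cells were treated for 24 h. Total protein extracts (50 µg) were run on a 15% polyacrylamide gel and blotted for p21 (1:500), with tubulin as the loading control.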

HCT-116 = experiment: Antiproliferative activity against human HCT116 cells after 48 hrs by MTT assay; assay type: functional, cell-based; details: HCT-116, 48 h; how it was run: as §1
Histone deacetylase 1 = Histone deacetylase 1 (Homo sapiens, UniProt Q13547); experiment: Inhibition of human recombinant HDAC1 using Fluor de Lys as substrate by fluorimetric assay; how it was run: as §2
U-937 [4] = experiment: Induction of apoptosis in human U937 cells assessed as caspase 3 activation at 5 uM after 24 hrs by FACS analysis; assay type: functional, cell-based
How it was run: (§4)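 U937 cells were grown in supplemented RPMI at 200,000 cells/mL. Compounds in DMSO were given at 5 µM for 24 h or 30 h, or at 0.5 µM for 28 h. Apoptosis was analysed by FACS. Values are means of independent duplicates.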

U-937 [5] = experiment: Cell cycle arrest in human U937 cells assessed as accumulation at G1 phase at 5 uM after 24 hrs by flow cytometry; assay type: functional, cell-based; how it was run: as §3
U-937 [6] = experiment: Induction of monocytic differentiation in human U937 cells assessed as CD14 expression at 5 uM after 30 hrs by FACS analysis; assay type: functional, cell-based
How it was run: (§5)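 U937 cells were grown in RPMI with 10% FCS, 10 mM Hepes and 2 mM glutamine at 200,000 cells/mL. Compounds in DMSO were given for 30 h (5 µM) or 28 h (0.5 µM). Cells were stained for surface antigen for 30 min at 4 °C in the dark, washed, and resuspended in PBS with propidium iodide. PI-positive cells were excluded from the FACS analysis. Values are means of independent quadruplicates.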

U-937 [7] = experiment: Induction of apoptosis in human U937 cells assessed as caspase 3 activation at 5 uM after 30 hrs by FACS analysis; assay type: functional, cell-based; how it was run: as §4
U-937 [8] = experiment: Increase in granulocytic differentiation in human U937 cells assessed as CD11c expression at 5 uM after 30 hrs by FACS analysis; assay type: functional, cell-based; how it was run: as §5

Sequence of Histone deacetylase 4 (P56524 whole entry): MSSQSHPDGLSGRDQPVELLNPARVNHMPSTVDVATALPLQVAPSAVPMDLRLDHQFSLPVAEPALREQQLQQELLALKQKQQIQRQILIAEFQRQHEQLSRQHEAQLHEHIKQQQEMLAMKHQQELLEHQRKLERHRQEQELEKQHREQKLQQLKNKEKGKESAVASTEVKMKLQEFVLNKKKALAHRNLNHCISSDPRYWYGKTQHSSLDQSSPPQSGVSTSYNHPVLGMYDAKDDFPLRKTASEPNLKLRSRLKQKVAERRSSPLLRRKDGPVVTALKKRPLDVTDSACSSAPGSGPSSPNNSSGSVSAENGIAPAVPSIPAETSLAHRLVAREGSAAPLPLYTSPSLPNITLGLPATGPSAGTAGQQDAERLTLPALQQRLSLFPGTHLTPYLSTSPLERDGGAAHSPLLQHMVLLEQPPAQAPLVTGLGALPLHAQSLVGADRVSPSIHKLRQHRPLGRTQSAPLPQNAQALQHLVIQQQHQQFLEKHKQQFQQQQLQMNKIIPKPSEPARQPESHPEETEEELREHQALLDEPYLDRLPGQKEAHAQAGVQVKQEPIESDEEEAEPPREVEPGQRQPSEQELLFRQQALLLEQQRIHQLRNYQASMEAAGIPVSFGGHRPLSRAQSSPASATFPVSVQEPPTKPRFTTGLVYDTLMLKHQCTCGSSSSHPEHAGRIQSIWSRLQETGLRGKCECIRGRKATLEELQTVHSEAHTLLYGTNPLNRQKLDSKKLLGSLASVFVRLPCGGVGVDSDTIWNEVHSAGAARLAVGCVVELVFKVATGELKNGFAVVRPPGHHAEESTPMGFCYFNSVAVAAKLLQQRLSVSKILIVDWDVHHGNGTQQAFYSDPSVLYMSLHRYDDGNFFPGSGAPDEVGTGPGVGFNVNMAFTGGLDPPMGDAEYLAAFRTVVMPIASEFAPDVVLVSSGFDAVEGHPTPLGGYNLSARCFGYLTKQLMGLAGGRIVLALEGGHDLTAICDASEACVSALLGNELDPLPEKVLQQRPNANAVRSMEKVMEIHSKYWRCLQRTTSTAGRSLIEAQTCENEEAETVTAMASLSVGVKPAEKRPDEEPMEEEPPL
Sequence of Histone deacetylase 1 (Q13547 whole entry): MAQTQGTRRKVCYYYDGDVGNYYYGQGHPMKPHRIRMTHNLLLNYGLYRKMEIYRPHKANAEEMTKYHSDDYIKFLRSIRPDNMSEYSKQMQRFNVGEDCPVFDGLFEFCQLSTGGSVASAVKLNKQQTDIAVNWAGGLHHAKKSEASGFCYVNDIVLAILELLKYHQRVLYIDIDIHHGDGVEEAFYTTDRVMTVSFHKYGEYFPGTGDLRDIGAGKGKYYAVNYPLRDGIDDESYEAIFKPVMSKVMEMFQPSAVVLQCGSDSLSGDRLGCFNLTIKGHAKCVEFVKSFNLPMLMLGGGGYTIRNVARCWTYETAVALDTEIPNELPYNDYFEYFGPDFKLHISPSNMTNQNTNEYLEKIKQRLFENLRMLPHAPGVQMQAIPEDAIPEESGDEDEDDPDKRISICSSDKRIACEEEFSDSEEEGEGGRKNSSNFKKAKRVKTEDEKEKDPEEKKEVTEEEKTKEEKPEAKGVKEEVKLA

SMILES | IC50 (PC-3) [µM] | IC50 (A549) [µM] | IC50 (HepG2) [µM] | IC50 (Histone deacetylase 4) [µM] | Activity (U-937 [1]) | Ratio IC50 (Homo sapiens) | Activity [2] | Activity (U-937 [3]) | IC50 (HCT-116) [µM] | IC50 (Histone deacetylase 1) [µM] | Activity (U-937 [4]) | Activity (U-937 [5]) | Activity (U-937 [6]) | Activity (U-937 [7]) | Activity (U-937 [8])
CC(=O)O[C@H]1C(=O)[C@@]2(C)[C@H]([C@H](OC(=O)c3ccccc3)[C@]3(O)C[C@H](OC(=O)[C@H](O)[C@@H](NC(=O)c4ccccc4)c4ccccc4)C(C)=C1C3(C)C)[C@]1(OC(C)=O)CO[C@@H]1C[C@@H]2O [PACLITAXEL] | 2.73 | 13.1 | 0.62 | – | – | – | – | – | – | – | – | – | – | – | –
COc1ccc2cc(C(=O)/C=C/c3ccc(/C=C/C(=O)NO)o3)ccc2c1 | 36.3 | – | 6.22 | 4.04 | Active | 2.7 | Active | Active | 2.06 | 11 | Active | – | – | – | –
O=C(NO)c1ccc(/C=C/c2ccc3c(c2)OCO3)o1 | 45.9 | 63.6 | 33.6 | 85.6 | – | 0.34 | – | – | 4.98 | 29.6 | – | – | – | – | –
O=C(NO)c1ccc(/C=C/c2cccc(Cl)c2Cl)o1 | 39.2 | 23.6 | 37.2 | 49.3 | – | 0.51 | – | – | 3.39 | 25.3 | – | – | – | – | –
CC(C)c1ccc(C(=O)/C=C/c2ccc(/C=C/C(=O)NO)o2)cc1 | 2.27 | 56.7 | 35.9 | 4.89 | – | 4.9 | Active | Active | 0.49 | 24.1 | – | Active | – | – | –
Cc1ccc(C(=O)/C=C/c2ccc(/C=C/C(=O)NO)o2)cc1 | 16 | 48.6 | 16 | 1.1 | Active | 11.9 | – | – | 0.54 | 13.2 | Active | – | – | – | –
O=C(NO)c1ccc(/C=C/c2ccc(O)cc2)o1 | 21.8 | 86.4 | 20.9 | 57.1 | – | 0.76 | – | – | 2.73 | 43.1 | – | – | inactive | Active | Active
O=C(/C=C/c1ccc(/C=C/C(=O)c2cccc(Cl)c2)o1)NO | 9.6 | 18.9 | 54.5 | 12.9 | – | 1 | Active | Active | 1.51 | 12.6 | Active | Active | – | – | –
O=C(/C=C/c1ccc(/C=C/C(=O)c2ccc(Cl)cc2)o1)NO | 1.35 | 98.1 | 6.74 | 6.03 | – | 2.6 | Active | Active | 2.01 | 15.7 | – | Active | – | – | –
O=C(/C=C/c1ccc(/C=C/C(=O)c2cc(Cl)ccc2Cl)o1)NO | 24.7 | 27.1 | 48.3 | 4.31 | – | 1.1 | Active | Active | 4.12 | 4.72 | – | Active | – | – | –
COc1cccc(/C=C/c2ccc(C(=O)NO)o2)c1O | 35.1 | – | – | 42.8 | – | 1.17 | – | – | – | 50.1 | – | – | – | – | –
Nc1ccccc1NC(=O)c1ccc(CNC(=O)OCc2cccnc2)cc1 [ENTINOSTAT] | 59.1 | – | 60.1 | – | – | – | – | – | 27.5 | – | – | – | – | – | –
O=C(/C=C/c1ccc(/C=C/C(=O)c2ccc(Cl)cc2Cl)o1)NO | 16.2 | 88.1 | 13.5 | 8.19 | Active | 0.5 | Active | Active | 6.73 | 4.29 | Active | – | – | – | –
O=C(/C=C/c1ccc(/C=C/C(=O)c2ccc(F)cc2)o1)NO | 40.1 | – | 12 | 7.68 | – | 2 | Active | Active | 2.82 | 15 | Active | Active | – | – | –
